Assay outcomes deposited in PubChem by several laboratories.
Hsp90 inh: displaces geldanamycin probe from tumor Hsp90; NCI-N417 lysate Hsp90, Cy3B-geldanamycin FP displacement; inhibition, % at 30 µM; hit rate 0.35% among 64,000; AID 429;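 active = inhibition above 50%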;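 also: 0% = tracer plus lysate wells and 100% = tracer alone without lysate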
Cdc25B block: inhibitors of human Cdc25B phosphatase | P30305 | hit rate 0.1% among 65,000 | recombinant Cdc25B, OMFP fluorescence Ex485/Em525 | AID 368 | inhibition, %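 (compounds tested at 10 µM final in the well)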; in the data active = inhibition above about 50%
Target sequence (P30305 whole entry, looked up): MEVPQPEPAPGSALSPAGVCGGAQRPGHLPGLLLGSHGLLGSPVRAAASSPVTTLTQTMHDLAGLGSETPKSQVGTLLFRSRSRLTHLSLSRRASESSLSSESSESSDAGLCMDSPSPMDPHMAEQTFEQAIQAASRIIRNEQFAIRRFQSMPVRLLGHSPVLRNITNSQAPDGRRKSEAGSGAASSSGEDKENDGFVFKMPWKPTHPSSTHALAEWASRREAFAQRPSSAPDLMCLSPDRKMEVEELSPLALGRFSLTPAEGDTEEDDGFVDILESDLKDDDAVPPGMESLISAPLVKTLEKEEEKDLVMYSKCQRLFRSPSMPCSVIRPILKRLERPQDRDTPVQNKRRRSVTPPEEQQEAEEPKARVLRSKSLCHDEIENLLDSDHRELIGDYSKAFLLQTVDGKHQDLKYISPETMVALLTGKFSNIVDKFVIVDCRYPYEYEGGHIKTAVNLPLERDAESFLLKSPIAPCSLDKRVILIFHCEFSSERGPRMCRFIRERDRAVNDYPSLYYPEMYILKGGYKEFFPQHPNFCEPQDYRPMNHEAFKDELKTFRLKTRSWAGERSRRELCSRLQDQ
Ecoli tolC: growth inhibitors of E. coli BW25113 tolC mutant. growth inhibition, % at 10 µM (by protocol). hit rate 2.2% among 65,000. AID 573. OD615;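 active = growth inhibition at or above a cutoff equal to the mean over every tested compound plus 3 SD, cut at about 60% in these data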;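 also: growth measured after 20 h incubation at 37 °C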
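Signal: optical density read at 615 nm; Assay system: E. coli ΔtolC::kan strain BW25113; Times: 20 h incubation with compound, 37 °C; Dosing: 10 µM final, single dose.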
Ec RNAP inh: blocks E. coli RNA polymerase transcription; P0A8V2; hit rate 0.2% among 62,000; fluorescence transcription assay; inhibition, %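 (tested at 10 µM)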; in the data active = inhibition above about 20%;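 also: 0% = enzyme without compound and 100% = no enzyme blank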
MKP-1 inh: inhibitors of human MKP-1 phosphatase; recombinant MKP-1, OMFP hydrolysis fluorescence; inhibition, %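 (compounds tested at a single concentration somewhere between 10 and 100 µM)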; AID 374; hit rate 0.15% among 65,000;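 active = inhibition above about 50%, limit read from the data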;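 also: 0% = DMSO max control wells and 100% = wells with enzyme stopped by NaOH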
BAP1 block: human BAP1 deubiquitinase inhibition | recombinant BAP1, Ub-AMC hydrolysis fluorescence kinetic; active compounds read low | Q92560 | calls only at 20 µM | hit rate 0.48% among 72,000;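 active = activity remaining at or below 50% of control, provided the compound also passes the data quality filters; inactive = the rest, including low values that fail the filters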;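 also: 100% = DMSO wells rate and 0% = substrate alone blank rate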
An asterisk follows results filed as active; i = inactive; . = not tested or not shown; + = active, no number; ! = not active in a repeat. Compounds with a hit are over-represented: about 2.9% of the library has one in this group of screens.

SMILES	Hsp90 inh	Cdc25B block	Ecoli tolC	Ec RNAP inh	MKP-1 inh	BAP1 block
CSc1nc(-c2ccccc2)nc(N2CCN(C)CC2)c1C(C)=O	-4.7	2.1	0.0	4.0	3.8	i
COc1cccc(-c2nnc(NC(=O)c3ccc(S(=O)(=O)N4CC(C)OC(C)C4)cc3)o2)c1 (stereo not drawn)	-0.4	-11.3	98.5*	1.0	20.7	i
COc1ccc2[nH]c(=O)c(CN(C3CCCCC3)C(c3nnnn3Cc3ccco3)C(C)C)cc2c1 (stereo not drawn)	-6.7	2.0	19.4	8.5	-2.3	.
O=C(Nc1ccc(Cl)cc1)N(Cc1cccs1)Cc1cccs1	.	-7.7	94.8*	-0.8	11.4	.
Cc1ccc(C(=O)N2CCN(c3cccc(Cl)c3)CC2)cc1C	-1.0	-19.4	67.6*	3.5	-6.3	i
O=C(Cc1ccc(Br)cc1)c1ccc(O)cc1O	-2.1	-8.0	94.9*	8.8	8.3	i
O=C(Cn1c(C(=O)NCc2ccco2)cc2sccc21)c1ccccc1	-0.8	0.8	64.7*	.	23.6	i
COc1ccc(OC)c(NC(=O)CN2CCC(C(=O)c3ccc(C)cc3)CC2)c1	-6.3	-21.1	55.8	5.7	9.8	i
CCn1c(=O)c(C(=O)Nn2c(C)nc3ccccc3c2=O)c(O)c2ccccc21	-1.8	4.5	90.9*	0.9	-28.7	i
CC(C)Cn1c(=O)c(C(=O)Nc2ccccc2S(N)(=O)=O)c(O)c2ccccc21	-1.6	-0.7	100.0*	11.0	11.4	i
COc1ccc2c(Cl)c(C(=O)N3CCCCC3)sc2c1Cl	.	.	.	.	.	i
O=C(CSc1n[nH]c(-c2ccncc2)n1)c1ccccc1	-1.0	-14.1	7.9	4.0	24.0	i
CCc1cccc(NC(=O)Cn2ncn3c(cc4ccccc43)c2=O)c1	-3.7	-4.0	0.8	-2.6	6.5	i
CCOC(=O)C1=C(C)NC(=O)N(C(C)=O)C1c1ccccc1Cl (stereo not drawn)	.	.	.	.	.	i
O=C(Nc1ncc(Cc2cccc(C(F)(F)F)c2)s1)c1ccc(Br)cc1	.	.	.	.	.	i
COc1ccccc1N1CCN(C(=O)COc2ccc(Cl)cc2Br)CC1	-0.2	-16.1	35.8	.	16.6	i
CSCSC1=C(C#N)C(c2ccccc2Cl)C(C(C)=O)=C(C)N1 (stereo not drawn)	-2.7	-15.3	63.4*	-0.1	10.6	i
NC(=O)c1cccc(NC(=O)c2ccccc2I)c1	.	.	.	.	.	i
Cc1ccc2c(c1)c1c(n2CC(O)Cn2c(C)nc3ccccc32)/C(=N\O)CCC1 (stereo not drawn)	-2.1	3.1	78.4*	-3.4	30.6	i
Cc1nn(Cc2ccccc2)c(C)c1NC(=O)CSc1nc2sc3c(c2c(=O)n1C)CCC3	-5.8	-5.7	4.0	5.7	50.1*	i
CCOC(=O)C1=C(C)NC(C)=C(C(=O)OC)C1c1cccc(Cl)c1Cl (stereo not drawn)	-4.8	-7.7	1.5	6.7	0.3	+!
CCCC(=O)N1CCN(c2cc(N3CCC(C)CC3)c(F)cc2[N+](=O)[O-])CC1	.	.	.	.	.	i
COc1cc(Cl)cc2c1OC1(C=C2)c2ccccc2-c2ccccc2N1C (stereo not drawn)	.	.	.	.	.	i
CCCCn1c(SCc2c(C)noc2C)nc2cc(S(N)(=O)=O)ccc21	-4.0	-1.8	15.2	5.4	-1.5	i
COc1cc(C(=S)N2CCCCC2)ccc1OC(=O)c1ccc(C)cc1	.	.	.	.	.	i
SMILES	Hsp90 inh	Cdc25B block	Ecoli tolC	Ec RNAP inh	MKP-1 inh	BAP1 block
O=C(CCCNS(=O)(=O)c1cccc2nsnc12)NCc1ccccc1	-2.7	-9.0	-10.9	-0.8	-0.8	i
Cc1nnc(SC(=O)N2c3ccccc3Sc3ccccc32)s1	-0.5	-18.7	68.7*	5.7	7.7	i
O=C(Nc1ccc(C(F)(F)F)cc1Cl)c1ccc(Cn2cc(Br)cn2)o1	-7.2	-7.3	98.8*	10.8	15.3	i
Cc1ccc(-n2c(=O)[nH]cc(C(=O)Nc3ccc4c(c3)OCCO4)c2=O)cc1C	-1.1	12.4	67.1*	.	43.6	i
O=C(C1CC1)N1CCc2cc(S(=O)(=O)NCCC3=CCCCC3)ccc21	0.9	-1.3	74.4*	1.5	23.7	i
C=C(C)COc1ccc(-c2[nH]ncc2-c2ccccc2OC)c(O)c1	-3.6	1.8	37.5	6.9	18.3	i
CC(C)CC(N)C(=O)OCc1ccccc1 (stereo not drawn)	.	.	.	.	.	i
CCOc1ccc(C(=O)C2CCN(CC(=O)Nc3ccccc3N3CCOCC3)CC2)cc1	-0.8	-26.5	76.4*	6.0	10.1	i
N#C/C(=C\c1cccs1)Sc1nc2ccccc2s1	-28.1	-11.5	70.0*	6.7	0.3	i
COc1ccccc1N1CCN(C(=O)COc2ccc(C)cc2Br)CC1	-3.0	-16.0	69.5*	5.4	21.1	i
C=CCn1c(NC(=O)c2ccccc2)c(C#N)c2nc3ccccc3nc21	63.0*	25.5	88.6*	0.5	36.2	i
COc1ccc(-c2nnc(NC(=O)c3cc(Cl)ccc3Cl)o2)cc1	-0.1	13.4	98.1*	4.2	14.4	i
O=C(CSc1nnc(Cc2cc(=O)[nH]c(=O)[nH]2)n1-c1ccccc1)NCC1CCCO1 (stereo not drawn)	89.4*	5.2	-15.9	4.2	0.0	i
Cc1cccc(NC(=O)c2sc3nc(-c4ccccc4)cn3c2C)n1	-5.3	-26.6	0.7	.	25.8	i
C=C(C)COc1ccc(-c2nc(N)ncc2Oc2ccc(OC)cc2)c(O)c1	2.3	-13.0	-4.6	5.3	10.3	i
COc1ccc(-n2nc3c(c2NC(=O)c2cccc(C)c2)CSC3)cc1	.	.	.	.	.	i
COc1ccc(COC(=O)C2=C(C)NC3=C(C(=O)CC(C)(C)C3)C2c2cc3c(cc2[N+](=O)[O-])OCO3)cc1 (stereo not drawn)	.	.	.	.	.	i
O=C1c2ccccc2CCC1C(O)c1ccccn1 (stereo not drawn)	.	-13.3	4.7	10.0	4.3	.
COc1cccc(-c2noc(-c3cccnc3)n2)c1	-0.8	-1.5	25.3	0.1	1.9	i
CCc1nnc(NC(=O)c2ccc(S(=O)(=O)N(CC(C)C)CC(C)C)cc2)o1	0.1	2.7	99.4*	9.0	-8.1	i
C=CCn1c(SCC(=O)Nc2ccc(C(=O)OCC)cc2)nnc1-c1cccs1	-2.8	20.8	-17.8	9.5	0.4	i
COc1ccc(-c2nnc(NC(=O)c3ccc(S(=O)(=O)N4CCc5ccccc5C4)cc3)o2)cc1	-3.1	6.3	94.2*	0.3	24.6	i
COc1cc(-c2nc(-c3cccc(C)c3)no2)cc(OC)c1OC	-3.0	-28.8	67.3*	-0.2	10.2	i
Cc1ccc(Nc2nc(N)nc(CN3CCN(C)CC3)n2)cc1	-3.6	1.9	-7.9	20.8*	-12.4	i
O=C(Nc1ccc(CN2CCCCC2)cc1)c1ccc2c(c1)OCO2	-3.8	-12.8	-12.2	2.0	-4.2	.
SMILES	Hsp90 inh	Cdc25B block	Ecoli tolC	Ec RNAP inh	MKP-1 inh	BAP1 block
CCC(=O)N1CCc2cc(S(=O)(=O)N3CCc4ccccc43)ccc21	-4.8	1.8	-4.2	-2.2	26.6	i
Cc1cc(NC(=O)CCCOc2ccc(Cl)cc2Cl)no1	-2.8	64.2*	-13.0	.	7.9	i
COC(=O)c1[nH]c2ccccc2c1NC(=O)CN1CCN(c2cccc(OC)c2)C(C)C1 (stereo not drawn)	-6.3	4.8	77.4*	-3.8	8.6	i
Cc1ccc(Nc2cc(C)nn2-c2nc(C)cc(=O)[nH]2)cc1	-1.1	13.8	100.0*	2.8	32.6	i
CS(=O)c1nc(-c2ccc(Br)cc2)cc(-c2ccccc2)c1C#N (stereo not drawn)	-5.2	3.5	95.1*	1.8	-15.6	i
COc1ccc(NC(=O)c2ccc(S(=O)(=O)N3CCc4ccccc43)cc2)c2ccccc12	.	.	.	.	.	i
Nc1nc2nonc2nc1N1CCCCC1	3.0	6.0	-18.4	4.9	-24.8	i
